Screening data from PubChem BioAssay.
This is a sample that favours compounds with a hit; in the whole collection about 5.8% have one here.
GASC1 inh – KDM4C (human) demethylase inhibition; Q9H3R0; GST-KDM4C 2-372, H3K9me3 peptide, LANCE TR-FRET; inhibition, % at 12.5 µM; 96,000 compounds, 0.15% hits; AID 720574;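 active = mean replicate inhibition above about 25%, with at least 55% of replicates also reaching it, limit read from the data, passing the limit was not always enough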
Target sequence (Q9H3R0 2-372 limits assumed): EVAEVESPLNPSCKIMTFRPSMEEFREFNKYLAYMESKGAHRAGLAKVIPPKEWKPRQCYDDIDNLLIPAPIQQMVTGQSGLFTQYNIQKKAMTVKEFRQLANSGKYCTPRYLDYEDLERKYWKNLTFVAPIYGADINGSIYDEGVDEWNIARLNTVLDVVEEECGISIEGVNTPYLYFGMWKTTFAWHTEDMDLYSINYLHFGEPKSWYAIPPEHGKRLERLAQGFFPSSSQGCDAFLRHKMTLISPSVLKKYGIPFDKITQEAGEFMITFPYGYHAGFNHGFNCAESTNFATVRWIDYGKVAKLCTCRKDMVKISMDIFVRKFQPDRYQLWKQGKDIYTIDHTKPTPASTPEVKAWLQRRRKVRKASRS
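System: N-terminal GST-fused human GASC-1 (KDM4C) fragment, residues 2-372 / Amount: 10 nM GST-KDM4C in enzyme reaction / Also added: H3K9me3 peptide with Fe(II)/2OG / Times: 30 min demethylation and 1 h detection at room temperature / Signal: LANCE TR-FRET / Read-out basis: Fall in 671/618 emission ratio as inhibition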
IDH1 mut inh – IDH1 R132H (human) inhibition; IDH1 R132H reductase, diaphorase/resazurin fluorescence, 60 min; 70,000 compounds, 0.18% hits; inhibition, % at 10 µM; in the data active = inhibition above about 34%;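 also: 0% = DMSO and 100% = no enzyme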
Pf Dd2 inh – P. falciparum Dd2 growth inhibition; SYBR Green, 72 h; stronger effect = lower value; activity change, % at 10 µM; 94,000 compounds, 2.3% hits; in the data active = activity change below about -80%
T cruzi growth – blocks T. cruzi growth in NIH3T3 culture; T. cruzi beta-gal in NIH3T3, GalScreen luminescence, 90 h; inhibition, % at 8.34 µM; 77,000 compounds, 5.9% hits; AID 624255;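 active = mean inhibition above about 93%, with at least 55% of replicates each passing it, limit read from the data, passing the limit was not always enough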
Starred values were filed as active, the others as inactive.

For O=C(C[C@H]1CC[C@@H]2[C@H](COC[C@@H](O)CN2Cc2cc(F)cc(F)c2)O1)NCc1cccc(F)c1 the results were GASC1 inh -1, Pf Dd2 inh -23 and T cruzi growth 30.
Cc1cccc(-c2ccc(C3[C@@H]4CN(Cc5ccccc5F)C[C@H]3N4)cc2)c1 (stereo partly specified) was read as GASC1 inh 1 and Pf Dd2 inh 7.
For COc1ccccc1-c1ccccc1[C@H]1[C@H](C#N)N(C(=O)C2CCC2)[C@H]1CO the results were GASC1 inh -1 and Pf Dd2 inh -85*.
Cc1noc(C)c1S(=O)(=O)N(C)C[C@@H]1OCCCC[C@H](C)Oc2ccc(NC(=O)c3ccccc3)cc2C(=O)N([C@@H](C)CO)C[C@H]1C was read as GASC1 inh -1, Pf Dd2 inh -88* and T cruzi growth 11.
Screening CC(C)NC(=O)N1Cc2cc(C(=O)NCC(F)(F)F)nc(-c3cccc(-c4cc5ccccc5o4)c3)c2[C@H]1CCO returned GASC1 inh -10 and Pf Dd2 inh -86*.
Screening C[C@@H]1CN([C@H](C)CO)C(=O)c2cc(C#CCc3ccccc3)cnc2O[C@H]1CN(C)C(=O)C1CCCCC1 returned GASC1 inh 0, IDH1 mut inh 2, Pf Dd2 inh -83* and T cruzi growth 105.
For CC(C)NC(=O)Nc1ccc2c(c1)C(=O)N([C@@H](C)CO)C[C@H](C)[C@H](CN(C)S(=O)(=O)c1ccc(Cl)cc1)OCCCC[C@@H](C)O2 the results were GASC1 inh -2, IDH1 mut inh -4, Pf Dd2 inh -83* and T cruzi growth 49.
Screening COc1ccc2c3c(n(C)c2c1)[C@H](CO)N(Cc1cccnc1)CC31CN(C(=O)NC(C)C)C1 returned GASC1 inh 1 and Pf Dd2 inh -88*.
For COc1ccccc1C#Cc1ccc([C@H]2[C@@H](CO)N3CCCCN(S(C)(=O)=O)C[C@H]23)cc1 the results were GASC1 inh -1, Pf Dd2 inh -39 and T cruzi growth 88.
Screening C[C@H]1CN([C@@H](C)CO)C(=O)c2c(c3ccccc3n2C)-c2ccccc2CO[C@@H]1CN(C)C(=O)c1cc(Cl)cc(Cl)c1 returned GASC1 inh -1 and Pf Dd2 inh inconclusive.
`O=C(Nc1cccc(F)c1)N1CCCCN2[C@H](CO)[C@H](c3ccc(C#Cc4ccccc4)cc3)[C@@H]2C1` gave GASC1 inh -1, Pf Dd2 inh -82* and T cruzi growth 68.
Screening O=C(Nc1ccccc1F)N1CCCCN2[C@@H](CO)[C@@H](c3ccc(C#Cc4ccccc4)cc3)[C@@H]2C1 returned GASC1 inh -2, Pf Dd2 inh -89* and T cruzi growth -41.
`Cc1ccc(S(=O)(=O)N(C)C[C@@H]2OCCCC[C@H](C)Oc3ccc(NC(=O)Nc4ccccc4)cc3C(=O)N([C@@H](C)CO)C[C@H]2C)cc1` gave GASC1 inh 0, Pf Dd2 inh -92* and T cruzi growth 66.
Screening CC(=O)N1CC[C@@H]2[C@@H](CO)Nc3ccc(C#Cc4ccccc4F)cc3[C@@H]21 returned GASC1 inh -2, Pf Dd2 inh -83* and T cruzi growth 81.
COc1cccc(CN2CCCCN3[C@H](CO)[C@@H](c4ccc(C#Cc5cccnc5)cc4)[C@H]3C2)c1 was read as GASC1 inh 1, Pf Dd2 inh -86* and T cruzi growth 94.
`COc1ccc2c3c(n(C)c2c1)[C@@H](CO)N(C(C)=O)CC31CCN(C(=O)NC(C)C)CC1` gave GASC1 inh 0 and Pf Dd2 inh 5.
Screening N#C[C@H]1[C@H](c2ccc(C#CC3CCCCC3)cc2)[C@@H](CO)N1C(=O)Nc1ccc(F)cc1 returned GASC1 inh 1 and Pf Dd2 inh -86*.
`CC(C)CC#Cc1ccc2c(c1)O[C@@H](CN(C)Cc1cccc(F)c1)[C@H](C)CN([C@H](C)CO)S2(=O)=O` gave GASC1 inh 0, IDH1 mut inh 0, Pf Dd2 inh -92* and T cruzi growth 50.
Screening CC(C)C#Cc1ccc([C@H]2[C@H](CO)N3CCCCN(C(=O)c4ccc5c(c4)OCO5)C[C@@H]23)cc1 returned GASC1 inh -1, Pf Dd2 inh -41 and T cruzi growth 70.
Screening CCN1[C@@H]2c3ccc(-c4ccccc4OC)c(=O)n3C[C@@H]2[C@@H](CO)[C@@H]1C(=O)Nc1nccs1 returned GASC1 inh 1, Pf Dd2 inh 6 and T cruzi growth 87.
Screening COc1ccc2c3c(n(C)c2c1)[C@H](CO)N(C(=O)C1CC1)CC31CN(C(=O)C2CCOCC2)C1 returned GASC1 inh 1 and Pf Dd2 inh -87*.
For COc1ccc(CN(C)C[C@H]2Oc3c(NC(=O)Nc4ccc(OC)cc4)cccc3C(=O)N([C@@H](C)CO)C[C@H]2C)cc1 the results were GASC1 inh 0, IDH1 mut inh 2, Pf Dd2 inh -30 and T cruzi growth -27.
Screening C[C@H](CO)N1C[C@H](C)[C@@H](CN(C)Cc2cncnc2)Oc2ncc(/C=C/c3ccccc3)cc2C1=O returned GASC1 inh 52*, IDH1 mut inh 79*, Pf Dd2 inh -35 and T cruzi growth 62.
Screening C[C@H]1CN([C@@H](C)CO)S(=O)(=O)c2ccc(-c3ccccc3)cc2O[C@H]1CN(C)Cc1cccnc1 returned GASC1 inh 1, Pf Dd2 inh -22 and T cruzi growth 94.
For C[C@H]1CN([C@@H](C)CO)C(=O)c2c(c3ccccc3n2C)-c2ccccc2CO[C@@H]1CN(C)Cc1ccc(Cl)c(Cl)c1 the results were GASC1 inh -11 and Pf Dd2 inh -88*.
C[C@H]1CCCCO[C@@H](CN(C)C(=O)C2CCCCC2)[C@@H](C)CN([C@@H](C)CO)C(=O)c2cc(NC(=O)Cc3ccccc3)ccc2O1 was read as GASC1 inh 0, IDH1 mut inh 0, Pf Dd2 inh -87* and T cruzi growth 61.
For O=C(C[C@H]1C=C[C@H](NC(=O)C2CCOCC2)[C@@H](CO)O1)NCc1ccncc1 the results were GASC1 inh 0, IDH1 mut inh 0, Pf Dd2 inh 32 and T cruzi growth 5.
C[C@@H]1CN([C@H](C)CO)C(=O)c2cc(NC(=O)Cc3ccccc3)ccc2O[C@@H](C)CCCCO[C@H]1CN(C)C was read as GASC1 inh 1, IDH1 mut inh -1, Pf Dd2 inh -16 and T cruzi growth -7.
C[C@@H]1CCCCO[C@H](CN(C)S(=O)(=O)c2ccc(Cl)cc2)[C@@H](C)CN([C@H](C)CO)C(=O)c2cc(NC(=O)CCCCCC(=O)Nc3ccccc3N)ccc2O1 was read as GASC1 inh -1, IDH1 mut inh 0 and Pf Dd2 inh -85*.
Screening CCCC(=O)Nc1ccc2c(c1)C(=O)N(C)C[C@@H](OC)[C@@H](C)CN(C(=O)CC1CC1)[C@H](C)CO2 returned GASC1 inh 0, IDH1 mut inh 0, Pf Dd2 inh 28 and T cruzi growth -34.
Screening COc1ccc(NC(=O)Nc2cccc3c2O[C@H](CN(C)Cc2ccc(Cl)c(Cl)c2)[C@H](C)CN([C@H](C)CO)C3=O)cc1 returned GASC1 inh 0, Pf Dd2 inh -22 and T cruzi growth 37.
`C[C@@H]1CN([C@@H](C)CO)C(=O)c2cc(NC(=O)Nc3cccc4ccccc34)ccc2O[C@@H](C)CCCCO[C@@H]1CN(C)S(=O)(=O)c1ccc(F)cc1` gave GASC1 inh 0, IDH1 mut inh -3, Pf Dd2 inh -83* and T cruzi growth 30.
